Laboratory results reported in ChEMBL document CHEMBL1142162, “Synergistic interactions of the antiretroviral protease inhibitors saquinavir and ritonavir with chloroquine and mefloquine against Plasmodium falciparum in vitro” (Antimicrob Agents Chemother, 2007).
Calls of active or inactive are those of the source. The rule behind the calls is not given here.

What was measured:
Format in all cases: functional, organism-based
Plasmodium falciparum [1] = assay: Antimalarial activity against Plasmodium falciparum Dd2
In short: (§1)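 P. falciparum clones kept in modified candle jars; triplicate wells holding 100 µl culture (2% hematocrit, 1% parasitemia) plus 100 µl drug dilution or control. Growth read by tritiated hypoxanthine incorporation, media and vehicle controls on each plate. Experiments repeated at least twice; EC50 derived from pooled data of all experiments.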

Plasmodium falciparum [2] = assay: Antimalarial activity against Plasmodium falciparum D10; in short: as §1
Plasmodium falciparum [3] = assay: Antimalarial activity against Plasmodium falciparum FAC8; in short: as §1

Row | Structure (SMILES) | EC50 (Plasmodium falciparum [1]) | EC50 (Plasmodium falciparum [2]) | EC50 (Plasmodium falciparum [3]) | Activity (Plasmodium falciparum [1])
1 | CCN(CC)CCCC(C)Nc1ccnc2cc(Cl)ccc12 (stereo not drawn) [CHLOROQUINE] | 55 nM | – | – | –
2 | CC(C)C[C@H](NC(=O)[C@H]1O[C@@H]1C(=O)O)C(=O)NCCCCN=C(N)N [E-64] | 2900 nM | – | – | –
3 | O[C@@H](c1cc(C(F)(F)F)nc2c(C(F)(F)F)cccc12)[C@H]1CCCCN1 [MEFLOQUINE] | 60 nM | 64 nM | 23 nM | –
4 | CC(C)CC(=O)N[C@H](C(=O)N[C@H](C(=O)N[C@@H](CC(C)C)[C@@H](O)CC(=O)N[C@@H](C)C(=O)N[C@@H](CC(C)C)[C@@H](O)CC(=O)O)C(C)C)C(C)C [PEPSTATIN] | – | 14000 nM | – | inactive
5 | CC(C)c1nc(CN(C)C(=O)N[C@H](C(=O)N[C@@H](Cc2ccccc2)C[C@H](O)[C@H](Cc2ccccc2)NC(=O)OCc2cncs2)C(C)C)cs1 [RITONAVIR] | 850 nM | 1100 nM | 7000 nM | –
6 | CC(C)(C)NC(=O)[C@@H]1C[C@@H]2CCCC[C@@H]2CN1C[C@@H](O)[C@H](Cc1ccccc1)NC(=O)[C@H](CC(N)=O)NC(=O)c1ccc2ccccc2n1 [SAQUINAVIR] | 960 nM | 5500 nM | – | –
7 | CC(C)C[C@H](NC(=O)[C@@H](O)[C@H](N)Cc1ccccc1)C(=O)O [UBENIMEX] | 5100 nM | – | – | –
